In PubChem BioAssay AID2770 (The Scripps Research Institute Molecular Screening Center, 2010):
Active and inactive are the calls of the source. The rule behind the calls is not given here.

Key:
Assay in all cases: agonist activity on off-target TRP channel panel – cell-based, Fura-2 calcium ratio, transfected HEK293, SAR round 1, selectivity assay for TRPML3 agonist project, profiling panel (AID 2770)
[1] = target: Mucolipin-1 (Homo sapiens) (UniProt Q9GZU1); settings: HEK293 transfected TRP channels
How it was run: (§1)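 System: HEK293 cells transiently expressing human, mouse or zebrafish TRP channels, or mock-transfected; Quantity: 20-30 cells imaged per experiment; Medium: HEPES-buffered bath solution at pH 7.4; Schedule: compound perfusion 20-25 h post-transfection, then 2 min calcium imaging; Measured by: ratiometric fluorescence imaging with 4 µM fura-2-AM calcium dye; Replication: n ≥3 independent experiments.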

hTRPC3 = settings: HEK293 transfected TRP channels
How it was run: as §1

[2] = target: Ion channel NompC (Danio rerio) (UniProt Q7T1G6); settings: HEK293 transfected TRP channels, drTRPN1
How it was run: as §1

mTRPV2 = settings: HEK293 transfected TRP channels
How it was run: as §1

hTRPM2 = settings: HEK293 transfected TRP channels
How it was run: as §1

mTRPML2 (mucolipin 2) = settings: HEK293 transfected TRP channels
How it was run: as §1

hTRPA1 = settings: HEK293 transfected TRP channels
How it was run: as §1

HEK cells = settings: HEK293 transfected TRP channels, at 10 µM, hits give high values
How it was run: as §1

[3] = hTRPML1 (NC) plasma membrane variant

Mucolipin-1 (Homo sapiens), sequence (Q9GZU1 whole entry, looked up, the tested form may be a part): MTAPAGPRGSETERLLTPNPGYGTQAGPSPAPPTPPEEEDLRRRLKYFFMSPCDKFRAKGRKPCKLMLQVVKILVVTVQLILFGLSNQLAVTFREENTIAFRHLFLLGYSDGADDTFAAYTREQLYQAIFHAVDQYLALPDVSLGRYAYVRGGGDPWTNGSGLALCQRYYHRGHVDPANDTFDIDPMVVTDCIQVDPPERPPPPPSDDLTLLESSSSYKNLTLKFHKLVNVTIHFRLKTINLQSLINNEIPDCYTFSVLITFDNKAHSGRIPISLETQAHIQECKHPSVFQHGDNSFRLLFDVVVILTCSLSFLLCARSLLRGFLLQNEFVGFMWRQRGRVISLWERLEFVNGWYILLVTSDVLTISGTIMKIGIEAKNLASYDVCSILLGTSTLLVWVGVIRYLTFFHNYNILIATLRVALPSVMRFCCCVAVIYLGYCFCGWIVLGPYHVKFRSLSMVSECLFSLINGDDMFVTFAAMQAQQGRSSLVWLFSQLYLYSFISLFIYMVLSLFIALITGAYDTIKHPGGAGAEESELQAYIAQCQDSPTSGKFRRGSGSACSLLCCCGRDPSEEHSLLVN

outcome ([1]; hTRPML1)	outcome [1, 3]	outcome (hTRPC3)	outcome [2]	outcome (mTRPV2)	outcome (hTRPM2)	outcome (hTRPA1)	SMILES	outcome (mTRPML2 (mucolipin 2))	Fura-2 340/380 ratio change (HEK cells)
inactive; selective for TRPML3	inactive; selective for TRPML3	inactive; selective for TRPML3	inactive; selective for TRPML3	inactive; selective for TRPML3	inactive; selective for TRPML3	inactive; selective for TRPML3	CCOc1ccc(S(=O)(=O)N2CCCCCC2)c2ccccc12	inactive; selective for TRPML3	-0.011 (inactive)
inactive; selective for TRPML3	inactive; selective for TRPML3	inactive; selective for TRPML3	inactive; selective for TRPML3	inactive; selective for TRPML3	inactive; selective for TRPML3	inactive; selective for TRPML3	CC1CCN(S(=O)(=O)c2ccc(C(C)C)cc2)CC1	inactive; selective for TRPML3	-0.008 (inactive)
inactive; selective for TRPML3	inactive; selective for TRPML3	inactive; selective for TRPML3	inactive; selective for TRPML3	inactive; selective for TRPML3	inactive; selective for TRPML3	inactive; selective for TRPML3	Cc1ccc(S(=O)(=O)n2nccc2-c2c(-c3ccc(Cl)cc3)noc2C)cc1	inactive; selective for TRPML3	-0.005 (inactive)
